Like-named read-outs stand apart in the source and are kept apart here. Each block holds one compound with its values, some of them ahead of it.
How the values were obtained:
[1] = test system: MCF-7 human breast cancer cells; experiment: MTT cytotoxicity assay in MCF-7 cells; type: cell-based; conditions: for inhibition of cell proliferation (in words): MTT
In short: (§1)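 Cells seeded at 5×10³ (MCF-7) or 3×10³ (PC-3) per well and grown 24 h in DMEM with 10% FBS and 1% streptomycin/penicillin. They were then exposed for 48 h to various concentrations of test compound alone or combined with another anticancer agent. Viability was read by MTT. IC50 came from fitting an inhibitory normalised dose-response model with variable slope.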

[2] = test system: 4T1.2 mouse breast cancer cells; experiment: MTT cytotoxicity assay in 4T1.2 cells; type: cell-based
[3] = test system: PC-3 human prostate cancer cells; experiment: MTT cytotoxicity assay in PC-3 cells; type: cell-based
In short: as §1

GCS mRNA [4] = experiment: GCS mRNA expression by real-time PCR in MCF-7 cells; type: cell-based, human; conditions: 48 h; for effect on GCS mRNA expression: various concentrations
GCS mRNA [5] = experiment: GCS mRNA expression by real-time PCR in 4T1.2 cells; type: cell-based, mouse; conditions: 48 h; for effect on GCS mRNA expression: various concentrations
ceramides in MCF-7 cells = experiment: Ceramide levels by LC/MS in MCF-7 cells; type: cell-based, human; conditions: PPMP 1.7 μM and/or DOX 100 nM, 48 h
In short: (§2)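 Cells seeded at 2×10⁴ (4T1.2) or 6×10⁴ (MCF-7) per well in DMEM with 10% FBS and 1% penicillin-streptomycin for 24 h. Medium was then replaced with 2% FBS medium containing test compound, free or micellar. After 48 h, cells were washed with ice-cold D-PBS and lysed in 0.2% SDS, with an aliquot kept for protein assay. Lipids were resuspended in ACN/IPA/H₂O (1:1:1) and analysed by HPLC-ESI-MS/MS. Peak areas were quantified against C6-ceramide internal standard and normalised to protein.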

ceramides in 4T1.2 cells = experiment: Ceramide levels by LC/MS in 4T1.2 cells; type: cell-based, mouse; conditions: PPMP 1.7 μM and/or DOX 100 nM, 48 h
In short: as §2

[6] = In vitro DOX release by dialysis in DPBS; type: physicochemical; conditions: DOX 0.5 mg/mL
In short: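 Dialysis release was run alongside free drug and drug loaded in a pharmacologically inert copolymer micelle as comparators. Cumulative release was followed from 0 to 72 h in triplicate.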

[7] = Plasma pharmacokinetics of DOX; type: in vivo, tumor-free female CD1 mice; conditions: DOX in plasma; i.v. 5 mg/kg DOX; CD1 mice

Structure (SMILES): CCCCCCCCCCCCCCCC(=O)NC(CN1CCOCC1)C(O)c1ccccc1 (centres unmarked) [PPMP, 1-phenyl-2-palmitoylamino-3-morpholino-1-propanol]
- IC50 ([1]; Homo sapiens, MCF7, 48 h, read-out: D501, IC50 of PPMP in single treatment): 5.7 ± 0.4 µM
- inhibition of cell proliferation (in words) ([1]; MCF-7, 48 h): concentration-dependent inhibition
- cytotoxicity / inhibition of proliferation (in words) ([2]; 4T1.2, 48 h, MTT): inhibited the proliferation
- IC50 ([2]; Mus musculus, 4T1.2, 48 h, read-out: D501, IC50 of PPMP in single treatment): 2.2 ± 0.1 µM
- IC50 ([3]; Homo sapiens, PC-3, 48 h, read-out: D501, IC50 of PPMP in single treatment): 3.4 ± 0.1 µM
- effect on DOX-induced upregulation of GCS mRNA expression (GCS mRNA [4]; PPMP 1.7 μM, DOX 100 nM): effective in inhibiting
- effect on basal level of GCS mRNA (GCS mRNA [4]; PPMP concentration 1.7 μM): significant decreases
- effect on DOX-induced upregulation of GCS mRNA expression (GCS mRNA [5]; PPMP 1.7 μM, DOX 100 nM): effective in inhibiting
- effect on basal level of GCS mRNA (GCS mRNA [5]; PPMP concentration 1.7 μM): significant decreases
- effect on amount of C16 ceramide (ceramides in MCF-7 cells): modest increase
- effect on amount of C16 ceramide (ceramides in 4T1.2 cells): modest increase

Structure (SMILES): CCCCCCCCCCCCC/C=C/[C@@H](O)[C@H](CO)NC(=O)CCCCC [C6-ceramide]
- IC50 ([1]; read-out: D502, IC50 of drug 2 in single treatment, MCF-7, 48 h): 6.2 ± 0.2 µM
- IC50 ([2]; read-out: D502, IC50 of drug 2 in single treatment, 4T1.2, 48 h): 2.8 ± 0.2 µM
- IC50 ([3]; read-out: D502, IC50 of drug 2 in single treatment, PC-3, 48 h): 1.6 ± 0.1 µM
- increase of GCS mRNA expression level (GCS mRNA [4]; C6-ceramide 2 μM): 6.5 fold
- effect on GCS mRNA expression (GCS mRNA [4]): significant increases
- effect on GCS mRNA expression (GCS mRNA [5]): similarly observed

- DOX released ([6]; in 2 h): Forty eight
- DOX released ([6]; within 12 h): around 83%
- AUC0−∞ [7]: 9200 ng·h/mL
- CL [7]: 10.87 µL/h
- Cmax [7]: 4410 µg/mL
- T1/2 [7]: 3.35 h
- Vd [7]: 52.49 µL
Structure (SMILES): COc1cccc2c1C(=O)c1c(O)c3c(c(O)c1C2=O)C[C@@](O)(C(=O)CO)C[C@@H]3O[C@H]1C[C@H](N)[C@H](O)[C@H](C)O1 [DOX, Doxorubicin]
- inhibition of cell proliferation (in words) ([1]; MCF-7, 48 h): concentration-dependent inhibition
- increase of GCS mRNA expression level (GCS mRNA [4]; DOX 200 nM): 4.2 fold
- effect on GCS mRNA expression (GCS mRNA [4]): significant increases
- effect on GCS mRNA expression (GCS mRNA [5]): similarly observed
- effect on amount of C16 ceramide (ceramides in MCF-7 cells): significantly induced
- effect on amount of C16 ceramide (ceramides in 4T1.2 cells): significantly induced

Structure (SMILES): CC(=O)O[C@H]1C(=O)[C@@]2(C)[C@H]([C@H](OC(=O)c3ccccc3)[C@]3(O)C[C@H](OC(=O)[C@H](O)[C@@H](NC(=O)c4ccccc4)c4ccccc4)C(C)=C1C3(C)C)[C@]1(OC(C)=O)CO[C@@H]1C[C@@H]2O [PTX, paclitaxel]
- IC50 ([1]; Homo sapiens, MCF7, 48 h, read-out: D502, IC50 of drug 2 in single treatment): 7.14 ± 1.87 µg/mL
- IC50 ([2]; Mus musculus, 4T1.2, 48 h, read-out: D502, IC50 of drug 2 in single treatment): 0.108 ± 0.0181 µg/mL
- IC50 ([3]; Homo sapiens, PC-3, 48 h, read-out: D502, IC50 of drug 2 in single treatment): 0.0043 ± 0.0002 µg/mL
- effect on GCS mRNA expression (GCS mRNA [4]): significant induction
- effect on GCS mRNA expression (GCS mRNA [5]): not in 4T1.2 cells

— PMC6177216 (Journal of controlled release : official journal of the …, 2018)
